Results published in ChEMBL document CHEMBL1132179, “Design, synthesis, and biological evaluation of novel non-piperazine analogues of 1-[2-(diphenylmethoxy)ethyl]- and 1-[2-[bis(4-fluorophenyl)methoxy]ethyl]-4-(3-phenylpropyl)piperazines as dopamine transporter inhibitors” (J Med Chem, 1999).

Legend:
[1] = target: Monoamine transporters; Norepinephrine & dopamine (Homo sapiens) (UniProt Q01959+P23975); experiment: selectivity ratio between noradrenaline and dopamine transporter binding; assay type: protein assay
Monoamine transporters; Norepinephrine & dopamine (Homo sapiens), sequence (P23975 whole entry, looked up): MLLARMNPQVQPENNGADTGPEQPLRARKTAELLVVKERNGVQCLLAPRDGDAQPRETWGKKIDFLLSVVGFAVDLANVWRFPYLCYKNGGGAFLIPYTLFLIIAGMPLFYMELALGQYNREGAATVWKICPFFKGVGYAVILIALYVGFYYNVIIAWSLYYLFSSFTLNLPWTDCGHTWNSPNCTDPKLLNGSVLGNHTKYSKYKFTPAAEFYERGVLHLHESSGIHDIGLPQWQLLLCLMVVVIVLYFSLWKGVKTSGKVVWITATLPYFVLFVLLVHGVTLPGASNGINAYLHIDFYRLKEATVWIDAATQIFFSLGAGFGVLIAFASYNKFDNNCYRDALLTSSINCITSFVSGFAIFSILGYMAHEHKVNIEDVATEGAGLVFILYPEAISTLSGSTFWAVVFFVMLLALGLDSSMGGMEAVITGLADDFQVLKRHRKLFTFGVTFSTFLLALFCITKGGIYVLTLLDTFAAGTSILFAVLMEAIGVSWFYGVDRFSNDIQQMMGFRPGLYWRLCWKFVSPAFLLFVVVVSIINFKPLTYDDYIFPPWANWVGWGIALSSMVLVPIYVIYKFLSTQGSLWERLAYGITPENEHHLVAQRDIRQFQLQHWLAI
Monoamine transporters; Norepinephrine & dopamine (Homo sapiens), sequence (Q01959 whole entry, looked up): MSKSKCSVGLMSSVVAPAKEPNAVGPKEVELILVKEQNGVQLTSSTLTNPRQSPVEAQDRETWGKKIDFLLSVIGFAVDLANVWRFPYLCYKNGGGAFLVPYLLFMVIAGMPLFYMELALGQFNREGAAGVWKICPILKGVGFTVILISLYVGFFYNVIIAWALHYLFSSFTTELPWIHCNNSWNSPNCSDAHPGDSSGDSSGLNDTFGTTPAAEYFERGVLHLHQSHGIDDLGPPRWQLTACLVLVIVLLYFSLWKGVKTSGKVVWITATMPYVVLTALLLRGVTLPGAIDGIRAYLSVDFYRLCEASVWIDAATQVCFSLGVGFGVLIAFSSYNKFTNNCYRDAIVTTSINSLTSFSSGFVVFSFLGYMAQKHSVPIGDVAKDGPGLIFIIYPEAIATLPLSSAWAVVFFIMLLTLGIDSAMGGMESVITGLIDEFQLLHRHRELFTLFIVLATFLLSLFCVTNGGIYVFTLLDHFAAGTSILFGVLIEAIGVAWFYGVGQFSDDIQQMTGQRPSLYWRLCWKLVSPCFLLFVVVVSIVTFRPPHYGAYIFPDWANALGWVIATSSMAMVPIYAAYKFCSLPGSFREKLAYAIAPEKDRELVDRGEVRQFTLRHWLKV

[2] = target: T1, Sodium-dependent dopamine transporter (Homo sapiens, UniProt Q01959); experiment: Inhibition of [125I]RTI-55 binding at Dopamine transporter (DAT) expressed in HEK cells; assay type: cell-based, HEK293
T1 sequence (Q01959 whole entry): as the sequence (Q01959 whole entry, looked up) above
Method in brief: (§1)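 Membranes from transfected HEK 293 cells (lysed in 2 mM HEPES/1 mM EDTA, pelleted at 30000g, resuspended in 0.32 M sucrose), ~15 μg protein per tube. GF/C filtration, counting. Duplicate competition curves; IC50 converted to Ki by Cheng–Prusoff.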

[3] = target: T2, Sodium-dependent serotonin transporter (Homo sapiens, UniProt P31645); experiment: Inhibition of [125I]RTI-55 binding to serotonin transporter (SERT) expressed in HEK cells; assay type: cell-based, HEK293; method in brief: as §1
Target sequence in this assay (P31645 whole entry): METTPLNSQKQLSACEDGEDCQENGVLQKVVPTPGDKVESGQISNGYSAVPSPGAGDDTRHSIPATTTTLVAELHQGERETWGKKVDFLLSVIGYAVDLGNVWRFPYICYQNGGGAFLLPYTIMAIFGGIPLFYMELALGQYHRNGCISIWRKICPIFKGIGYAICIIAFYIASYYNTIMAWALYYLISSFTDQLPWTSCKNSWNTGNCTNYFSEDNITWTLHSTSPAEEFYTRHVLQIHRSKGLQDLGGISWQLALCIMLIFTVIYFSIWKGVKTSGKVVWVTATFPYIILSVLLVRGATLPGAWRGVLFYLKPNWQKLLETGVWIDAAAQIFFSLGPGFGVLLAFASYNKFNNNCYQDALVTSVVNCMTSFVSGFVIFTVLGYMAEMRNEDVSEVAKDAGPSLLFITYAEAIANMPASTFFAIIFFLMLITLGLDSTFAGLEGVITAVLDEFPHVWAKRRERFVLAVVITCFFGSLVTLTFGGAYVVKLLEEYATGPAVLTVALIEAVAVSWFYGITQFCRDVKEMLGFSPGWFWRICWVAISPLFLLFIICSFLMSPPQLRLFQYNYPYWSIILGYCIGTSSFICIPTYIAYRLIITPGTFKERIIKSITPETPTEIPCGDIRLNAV

[4] = target: T1, Sodium-dependent dopamine transporter; experiment: Inhibition of [3H]DA uptake in HEK cells expressing dopamine transporter; assay type: functional, cell-based, HEK293
Method in brief: (§2)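 Confluent transfected HEK 293 cells washed in PBS, scraped and suspended. Suspension preincubated with drug 10 min at 25 °C in Krebs HEPES, then [3H]DA or [3H]5-HT (20 nM final) added for another 10 min. Ended by filtration onto GF/C filters presoaked in 0.05% poly(ethylenimine), counting. Six drug concentrations, triplicate; IC50 reported.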

[5] = target: T3, Sodium-dependent noradrenaline transporter (Homo sapiens, UniProt P23975); experiment: Inhibition of [125I]RTI-55 binding to norepinephrine transporter (NET) expressed in HEK cells; assay type: cell-based, HEK293
T3 sequence (P23975 whole entry): as the sequence (P23975 whole entry, looked up) above

[6] = target: T1, Sodium-dependent dopamine transporter; experiment: Ratio between [3H]DA reuptake and DAT binding; assay type: functional
[7] = target: T2, Sodium-dependent serotonin transporter; experiment: Inhibition of [3H]- 5-HT uptake in HEK cells expressing serotonin transporter; assay type: functional, cell-based, HEK293; method in brief: as §2
Target sequence in this assay (P31645 whole entry): as the sequence (P31645 whole entry) above

[8] = target: Monoamine transporters; serotonin & dopamine (Homo sapiens) (UniProt P31645+Q01959); experiment: Selectivity ratio between serotonin and dopamine transporters; assay type: protein assay
Monoamine transporters; serotonin & dopamine (Homo sapiens), sequence (P31645 whole entry, looked up): as the sequence (P31645 whole entry) above
Monoamine transporters; serotonin & dopamine (Homo sapiens), sequence (Q01959 whole entry, looked up): as the sequence (Q01959 whole entry, looked up) above

[9] = target: T3, Sodium-dependent noradrenaline transporter; experiment: Inhibition of [3H]- NE uptake in HEK cells expressing norepinephrine transporter; assay type: functional, cell-based, HEK293
[10] = target: T2, Sodium-dependent serotonin transporter; experiment: Ratio between [3H]5-HT reuptake and SERT binding; assay type: functional
Target sequence in this assay (P31645 whole entry, looked up): as the sequence (P31645 whole entry) above

[11] = target: T3, Sodium-dependent noradrenaline transporter; experiment: Compound was tested for its affinity by the inhibition of [125I]RTI-55 binding at norepinephrine transporter (NET) transfected in HEK cells; assay type: cell-based, HEK293
Method in brief: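 Membranes from HEK 293 cells transfected with NET (lysed in 2 mM HEPES/1 mM EDTA, pelleted at 30000g, resuspended in 0.32 M sucrose), ~15 μg protein, preincubated with drug 10 min. Then [125I]RTI-55 (40–80 pM final) added in Krebs HEPES, 90 min at room temperature in dark. Filtration, counting. Competition in duplicate; IC50 converted to Ki by Cheng–Prusoff. Final DMSO 0.01%.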

SMILES	Selectivity ratio [1]	Ki [2] [nM]	Ki [3] [nM]	IC50 [4] [nM]	Ki [5] [nM]	Ratio [6]	IC50 [7] [nM]	Selectivity ratio [8]	IC50 [9] [nM]	Ratio [10]	Ki [11] [nM]
CN(CCCN(C)CCc1ccccc1)CCOC(c1ccccc1)c1ccccc1	0.6	322	1530	349	194	1.1	1700	4.7	210	1.1	–
O=C1CN(CCOC(c2ccccc2)c2ccccc2)CCN1CCCc1ccccc1	1	8200	5900	> 10	–	> 1.2	> 10	0.7	> 10	> 1.7	5850
O=C(CCc1ccccc1)NCCNCCOC(c1ccc(F)cc1)c1ccc(F)cc1	10.7	51	523	90	545	1.8	1140	10.3	205	2.2	–
O=C(Cc1ccc(F)cc1)NCCNCCOC(c1ccc(F)cc1)c1ccc(F)cc1	15.6	54	351	47	844	0.9	1990	6.5	299	5.7	–
O=C1CN(CCc2ccccc2)CCN1CCOC(c1ccc(F)cc1)c1ccc(F)cc1	4.9	1430	114	> 10000	7050	> 1.7	3940	0.1	> 10000	> 34.5	–
O=C(Cc1ccccc1)NCCNCCOC(c1ccc(F)cc1)c1ccc(F)cc1	11.2	54	556	80	604	1.5	1300	10.3	399	2.3	–
O=C(Cc1ccccc1)NCCCNCCOC(c1ccc(F)cc1)c1ccc(F)cc1	7.8	61	1150	73	477	1.2	1230	18.8	192	1.1	–
CN(CCOC(c1ccc(F)cc1)c1ccc(F)cc1)CCN(C)CCOC(c1ccc(F)cc1)c1ccc(F)cc1	10.2	26	770	830	261	32.4	> 10000	30.1	2600	> 13	–
CN(CCOC(c1ccccc1)c1ccccc1)CCN(C)CCc1ccc(F)cc1	12.3	30	550	119	370	4	1050	18.3	279	1.9	–
CN(CCCc1ccccc1)CCCN(C)CCOC(c1ccccc1)c1ccccc1	0.2	122	438	237	30	1.9	1700	3.6	143	3.9	–
O=C(/C=C/c1ccc(Br)cc1)NCCNCCOC(c1ccc(F)cc1)c1ccc(F)cc1	3.5	510	590	1380	1760	2.7	4500	1.2	> 10000	7.6	–
Fc1ccc(C(OCCNCCCNCCc2ccccc2)c2ccc(F)cc2)cc1	2.9	28	125	68	82	2.4	249	4.5	116	2	–
